What was measured:
[1] = molecular target: 72 kDa type IV collagenase (Homo sapiens, UniProt P08253); test: Inhibitory concentration against MMP-2
How it was run: (§1)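 Continuous fluorescence assay of commercially sourced enzyme cleaving a synthetic peptide whose fluorophore (7-methoxycoumarin or 2-aminobenzoyl) is quenched by 2,4-dinitrophenyl. Signal is read at the fluorophore's excitation/emission wavelengths. MMP-2 was preactivated with APMA. MMP-3 used substrate Mca-PKPLAL-Dpa-AR-NH2.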

Interstitial collagenase = molecular target: T1, Interstitial collagenase (Homo sapiens, UniProt P03956); test: Inhibitory concentration against MMP-1
T1 sequence (P03956 whole entry): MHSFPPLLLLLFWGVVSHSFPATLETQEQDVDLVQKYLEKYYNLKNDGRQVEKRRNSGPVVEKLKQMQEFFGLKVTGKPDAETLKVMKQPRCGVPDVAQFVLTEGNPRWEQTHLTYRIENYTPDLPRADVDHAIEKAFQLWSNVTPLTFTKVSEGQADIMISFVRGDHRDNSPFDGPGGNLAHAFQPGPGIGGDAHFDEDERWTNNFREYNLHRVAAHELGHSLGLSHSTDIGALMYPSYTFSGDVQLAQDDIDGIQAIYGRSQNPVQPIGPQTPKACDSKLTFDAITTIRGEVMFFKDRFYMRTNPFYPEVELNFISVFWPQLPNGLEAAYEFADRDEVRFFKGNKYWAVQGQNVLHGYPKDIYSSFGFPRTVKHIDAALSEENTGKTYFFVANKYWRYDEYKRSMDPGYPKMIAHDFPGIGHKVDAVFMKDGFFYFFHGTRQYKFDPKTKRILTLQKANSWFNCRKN
How it was run: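 Continuous fluorescence assay with in-house prepared enzyme. The synthetic peptide substrate carries a 7-methoxycoumarin or 2-aminobenzoyl fluorophore quenched by energy transfer to 2,4-dinitrophenyl. Read in plate fluorimeter at fluorophore excitation/emission wavelengths.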

[2] = Half-life in rat upon iv administration; assay type: ADME, organism-based; details: in vivo
How it was run: (§2)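 Rats were dosed intravenously at 2 mg/kg and orally at 5 mg/kg. Clearance and iv half-life come from the intravenous arm, oral half-life from the oral arm, and bioavailability from comparison of the two routes.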

[3] = Oral bioavailability in rat; assay type: ADME, organism-based; details: in vivo; how it was run: as §2
[4] = Half-life in rat upon oral administration at 5 mg/kg; assay type: ADME, organism-based; design: dose 5 mg/kg, route oral; details: in vivo; how it was run: as §2
[5] = Total clearance from rat upon iv administration at 2 mg/kg; assay type: ADME, organism-based; design: dose 2 mg/kg, route intravenous; details: in vivo; how it was run: as §2
Bos taurus = species: Bos taurus; test: Selectivity ratio for IC50 of MMP-2 to that of MMP-13
How it was run: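 Both IC50s come from continuous fluorescence assays using quenched peptide substrates (7-methoxycoumarin or 2-aminobenzoyl fluorophore, 2,4-dinitrophenyl quencher), read by plate fluorimeter. MMP-13 was prepared in-house. MMP-2 was commercial and activated with […]. […] The ratio is MMP-2 IC50 over MMP-13 IC50.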

Collagenase 3 = Collagenase 3 (Bos taurus, UniProt O77656); test: Inhibitory concentration against MMP-13 of bovine articular cartilage explants
[6] = molecular target: Matrix metalloproteinase-14 (Homo sapiens, UniProt P50281); test: Inhibitory concentration against MMP-14
[7] = Inhibitory concentration against MMP-3; how it was run: as §1
[8] = Inhibitory concentration against MMP-7; how it was run: as §1
[9] = Inhibitory concentration against MMP-9; how it was run: as §1

Chain of 72 kDa type IV collagenase (P08253 whole entry): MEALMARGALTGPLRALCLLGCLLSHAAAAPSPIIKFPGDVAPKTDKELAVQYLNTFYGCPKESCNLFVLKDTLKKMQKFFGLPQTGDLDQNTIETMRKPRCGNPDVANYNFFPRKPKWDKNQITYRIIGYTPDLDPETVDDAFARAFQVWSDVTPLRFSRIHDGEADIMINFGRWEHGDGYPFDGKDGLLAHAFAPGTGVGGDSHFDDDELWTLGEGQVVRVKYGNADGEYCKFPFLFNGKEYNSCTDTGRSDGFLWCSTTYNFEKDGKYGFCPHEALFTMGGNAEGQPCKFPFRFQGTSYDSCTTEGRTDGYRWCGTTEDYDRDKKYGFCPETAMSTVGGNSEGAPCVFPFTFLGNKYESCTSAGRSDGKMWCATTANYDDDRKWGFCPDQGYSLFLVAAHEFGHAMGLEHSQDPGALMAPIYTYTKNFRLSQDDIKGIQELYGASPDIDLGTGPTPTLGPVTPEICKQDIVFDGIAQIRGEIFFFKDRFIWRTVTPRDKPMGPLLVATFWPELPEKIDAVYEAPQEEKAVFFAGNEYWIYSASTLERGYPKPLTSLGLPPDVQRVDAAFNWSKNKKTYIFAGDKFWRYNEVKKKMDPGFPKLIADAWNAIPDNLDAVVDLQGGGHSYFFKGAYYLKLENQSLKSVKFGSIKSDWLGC

Structure (SMILES)	IC50 [1] [nM]	Selectivity (Bos taurus)	IC50 (Collagenase 3) [nM]	other results
CC(C)[C@H](NS(=O)(=O)c1ccc(-c2ccc(NC(=O)c3cc4ccccc4o3)cc2)cc1)C(=O)O	5	–	–	IC50 (Interstitial collagenase): > 16000 nM; half-life [2]: 3.7 h; bioavailability [3]: 24%; half-life [4]: 3 h; clearance [5]: 2 mL/min/kg
CC(C)[C@H](NS(=O)(=O)c1ccc(-c2ccc(NC(=O)c3cc4cc([N+](=O)[O-])ccc4o3)cc2)cc1)C(=O)O	2	2.8	0.7	–
CC(C)[C@H](NS(=O)(=O)c1ccc(-c2ccc(NC(=O)c3cc4cc(NS(=O)(=O)c5ccccc5)ccc4o3)cc2)cc1)C(=O)O	–	5.6	3.4	–
COc1cccc2cc(C(=O)Nc3ccc(-c4ccc(S(=O)(=O)N[C@H](C(=O)O)C(C)C)cc4)cc3)oc12	12.1	0.6	20.2	IC50 [6]: 10900 nM
CC(Oc1cccc2oc(C(=O)Nc3ccc(-c4ccc(S(=O)(=O)N[C@H](C(=O)O)C(C)C)cc4)cc3)cc12)C(=O)O (stereo not given in full)	1590	107	14.9	IC50 [7]: 843 nM; IC50 [6]: 20000 nM; IC50 [8]: 2500 nM; IC50 [9]: 5600 nM
O=C(O)CNS(=O)(=O)c1ccc(-c2ccc(NC(=O)c3cc4ccccc4o3)cc2)cc1	–	–	22	–
O=C(NCCCCN1CCOCC1)c1cc2ccccc2o1	–	–	3200	–
CC(C)[C@H](NS(=O)(=O)c1ccc(-c2ccc(NC(=O)c3cc4cc(NS(C)(=O)=O)ccc4o3)cc2)cc1)C(=O)O	3.9	9.1	0.43	–
CC(C)[C@H](NS(=O)(=O)c1ccc(-c2ccc(NC(=O)c3cc4cc(N)ccc4o3)cc2)cc1)C(=O)O	–	–	1.5	–
O=C(Nc1ccc(-c2ccc(S(=O)(=O)N[C@@H](CO)C(=O)O)cc2)cc1)c1cc2ccccc2o1	27.8	–	4.5	–
CC(C)[C@H](NS(=O)(=O)c1ccc(-c2ccc(NCc3cc4ccccc4o3)cc2)cc1)C(=O)O	23.3	–	4.9	IC50 [6]: 6600 nM
CC(=O)Nc1ccc2oc(C(=O)Nc3ccc(-c4ccc(S(=O)(=O)N[C@H](C(=O)O)C(C)C)cc4)cc3)cc2c1	4	4.1	0.98	–
CC(C)C[C@H](NS(=O)(=O)c1ccc(-c2ccc(NC(=O)c3cc4ccccc4o3)cc2)cc1)C(=O)O	–	–	2.19	–
CC(C)[C@H](NS(=O)(=O)c1ccc(-c2ccc(NC(=O)c3cc4cc(Cl)ccc4o3)cc2)cc1)C(=O)O	3.2	5.3	0.6	–
CC(C)[C@H](NS(=O)(=O)c1ccc(-c2ccc(NC(=O)c3csnn3)cc2)cc1)C(=O)O	2.14	–	–	–
CC(C)[C@H](NS(=O)(=O)c1ccc(-c2ccc(NC(=O)c3cc4c(OCc5ccccc5)cccc4o3)cc2)cc1)C(=O)O	–	18	–	–
NC(=O)C[C@H](NS(=O)(=O)c1ccc(-c2ccc(NC(=O)c3cc4ccccc4o3)cc2)cc1)C(=O)O	–	–	2.53	–
Cc1cc(C)c(N(Cc2ccccc2)S(=O)(=O)c2ccc(OCCNC(=O)c3cc4ccccc4o3)cc2)c(C(=O)NO)c1	–	–	10000	–
COc1ccc2oc(C(=O)Nc3ccc(-c4ccc(S(=O)(=O)N[C@H](C(=O)O)C(C)C)cc4)cc3)cc2c1	1.9	2.8	0.66	IC50 [6]: 1.5 nM
COc1cccc2oc(C(=O)Nc3ccc(-c4ccc(S(=O)(=O)N[C@H](C(=O)O)C(C)C)cc4)cc3)cc12	–	6.9	2.33	–

Source: ChEMBL document CHEMBL1142820, “Identification of potent and selective MMP-13 inhibitors” (Bioorg Med Chem Lett, 2005)
